Bioassay records as filed in PubChem.
Compounds with a hit are over-represented: about 3% of the library has one in this group of screens.
5HT1a antag: antagonists of human 5-HT1a serotonin receptor; CHO 5-HT1a Ga15 NFAT-bla reporter, antagonist mode; inhibition, % at 10 µM; 62,000 compounds, 0.68% hits; AID 612;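 active means inhibition above the mean of all tested compounds plus 3 SD, cut at about 43% in these data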;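 further: receptor stimulated by 5-CT agonist at 100 nM near EC80; beta-lactamase reporter measured by ratiometric fluorescence of a cleavable substrate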
S1P1 ag-PAM: agonists and agonism potentiators of human S1P1 receptor. S1P1 CRE-bla cells, forskolin, beta-lactamase FRET, potentiator mode; S1P1 agonist co-added at EC20, 2 nM; 100% = saturating reference agonist, 0% = basal. 56,000 compounds, 0.57% hits. activation, % at 9.5 µM. P21453;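 active means activation above a cutoff set at the mean activation of all tested compounds plus 3 SD, cut at about 54% in these data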;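 further: forskolin at 4 µM as EC80 and the EC20 agonist is SEW2871; 100% = SEW2871 at its EC100 plus forskolin at EC80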
5HT1E ag: 5-HT1E (human) receptor agonism; P28566; CHO 5-HT1E Ga15 NFAT-bla reporter, FRET; 0% DMSO wells, 100% control agonist wells; activation, % at 6 µM; 65,000 compounds, 0.69% hits;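 active means activation above a set limit, the screen-wide mean activation plus 3 SD, cut at about 8.5% in these data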;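 further: 100% = positive control agonist at 1 µM giving full maximal response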
5HT1a ag: activates the human 5-HT1a serotonin receptor. 65,000 compounds, 0.56% hits. CHO 5-HT1a Ga15 NFAT-bla reporter, FRET ratio; 0% basal, 100% maximal reference agonist. activation, % at 10 µM. P08908. AID 567;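 active means activation above the screen-wide mean activation plus 3 SD, cut at about 19% in these data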;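 further: 0% = DMSO wells and 100% = 5-CT at EC100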
S1P3 ag: S1P3 (human) receptor agonism | Q99500 | S1P3 NFAT-BLA reporter cells, FRET ratio; relative to 1 µM S1P, basal subtracted | activation, % at 4.5 µM | 60,000 compounds, 0.1% hits | AID 373;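 active means activation above the screen-wide mean plus 3 SD, cut at about 4.5% in these data, passing the limit was not always enough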
Target sequence (Q99500 whole entry, looked up): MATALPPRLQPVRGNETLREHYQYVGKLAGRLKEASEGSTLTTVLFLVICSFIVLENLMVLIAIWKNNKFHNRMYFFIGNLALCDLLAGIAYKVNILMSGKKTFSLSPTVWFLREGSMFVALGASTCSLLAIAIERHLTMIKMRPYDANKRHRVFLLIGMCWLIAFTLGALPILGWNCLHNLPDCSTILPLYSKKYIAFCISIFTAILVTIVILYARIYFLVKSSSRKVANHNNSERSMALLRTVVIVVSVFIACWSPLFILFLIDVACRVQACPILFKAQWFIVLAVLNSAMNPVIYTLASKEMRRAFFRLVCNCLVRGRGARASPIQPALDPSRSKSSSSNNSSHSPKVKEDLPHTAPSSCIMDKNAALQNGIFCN
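Measure – % activation relative to 1 µM S1P (100%), per plate · System – stable CHO line with human S1P3, Gα16, NFAT-BLA reporter · Timing – cells plated overnight, compound 4 h 37 °C, substrate 2 h RT · Technique – fluorescent BLA substrate, ex 405 nm, em 460/535 nm ratio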
HTR1E antagonist: blocks the human 5-HT1E serotonin receptor; inhibition, % at 6 µM; P28566; AID 571; CHO 5-HT1E Ga15 NFAT-bla reporter, FRET, antagonist; 65,000 compounds, 0.99% hits;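 active means inhibition above a set limit, the mean inhibition across every tested compound plus 3 SD, cut at about 29% in these data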;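 further: signal is the 460 over 535 nm emission ratio of beta-lactamase substrate; 0% = agonist plus DMSO wells and 100% = wells without agonist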
Starred values were filed as active, the others as inactive.

For Oc1ccc2ccccc2c1CN1CCN(c2ccccc2F)CC1 the results were 5HT1a antag 1, S1P1 ag-PAM 7, 5HT1E ag 14*, 5HT1a ag 3, S1P3 ag 0 and HTR1E antagonist -11.
COc1cc2c(cc1OC)C1=C(C#N)CN(C3CCCCC3)CN1CC2 was read as 5HT1a antag 5, S1P1 ag-PAM -12, 5HT1E ag 1, 5HT1a ag 1, S1P3 ag 0 and HTR1E antagonist 27.
Screening Cn1c(=O)[nH]c(=O)c2c1nc(Br)n2CCCSc1nc2ccccc2o1 returned 5HT1a antag 14, S1P1 ag-PAM -23, 5HT1E ag 0, 5HT1a ag 3, S1P3 ag -2 and HTR1E antagonist 34*.
NC(=O)CN1CCN(c2ccccc2F)CC1 was read as 5HT1a antag -3, S1P1 ag-PAM -28, 5HT1E ag 0, 5HT1a ag -3, S1P3 ag -1 and HTR1E antagonist 7.
`O=C(Cn1c(NCCCO)nc2ccccc21)c1ccco1` gave 5HT1a antag 2, S1P1 ag-PAM 3, 5HT1E ag -1, 5HT1a ag 2, S1P3 ag -1 and HTR1E antagonist 13.
O=C(c1ccccc1/S(=N/S(=O)(=O)c1ccccc1)N1CCOCC1)N1CCOCC1 (stereo not drawn) was read as 5HT1a antag -8, S1P1 ag-PAM -11, 5HT1E ag 0, 5HT1a ag -1, S1P3 ag 0 and HTR1E antagonist -8.
`CCN(CC)CCCN1C(=O)C(O)=C(C(=O)c2ccco2)C1c1ccc(C)o1` (stereo not drawn) gave 5HT1a antag 2, 5HT1E ag 1, 5HT1a ag 0 and HTR1E antagonist 4.
`Cc1nc(SCc2nc3ccccc3[nH]2)c2oc3ccccc3c2n1` gave 5HT1a antag 32, S1P1 ag-PAM 6, 5HT1E ag 0, 5HT1a ag 0, S1P3 ag 0 and HTR1E antagonist 39*.
Screening Cn1c(SCC(=O)Nc2ccc(N3CCOCC3)c(Cl)c2)nnc1-c1ccccc1 returned 5HT1a antag -2, S1P1 ag-PAM 89*, 5HT1E ag -1, 5HT1a ag -1, S1P3 ag -1 and HTR1E antagonist -12.
`CCCn1c(CN2CCN(c3cccc(Cl)c3)CC2)nc2c1c(=O)n(C)c(=O)n2C` gave 5HT1a antag 8, S1P1 ag-PAM 135*, 5HT1E ag 0, 5HT1a ag -1, S1P3 ag -1 and HTR1E antagonist -3.
Screening CCCNC(=O)c1c(N)n(-c2ccc3c(c2)OCO3)c2nc3ccccc3nc12 returned 5HT1a antag 6, S1P1 ag-PAM 8, 5HT1E ag 1, 5HT1a ag 3, S1P3 ag 0 and HTR1E antagonist -9.
`Cc1c(-c2cccs2)[n+](=O)c2c(n1[O-])CCCC2` gave S1P1 ag-PAM -8, 5HT1E ag 0, 5HT1a ag 1, S1P3 ag -3 and HTR1E antagonist -1.
`O=C(CN1CCN(c2cccc(Cl)c2)CC1)N1CCCC1` gave 5HT1a antag -9, S1P1 ag-PAM -14, 5HT1E ag 2, 5HT1a ag -3, S1P3 ag -1 and HTR1E antagonist -2.
For CN(C)CCCN1C(=O)C(=O)/C(=C(/O)c2ccc3c(c2)OCCO3)C1c1ccccn1 (stereo not drawn) the results were 5HT1a antag -1, S1P1 ag-PAM 4, 5HT1E ag 0, 5HT1a ag 81*, S1P3 ag -1 and HTR1E antagonist 2.
`CCn1c(CNC(=O)c2ccco2)nnc1SCC(=O)Nc1cc(C(F)(F)F)ccc1Cl` gave 5HT1a antag 5, S1P1 ag-PAM -6, 5HT1E ag 0, 5HT1a ag 54*, S1P3 ag 0 and HTR1E antagonist 3.
CC1CCCC(NC(=O)c2ccc3c(=O)n(CC4CCCO4)c(=O)[nH]c3c2)C1C (stereo not drawn) was read as 5HT1a antag -9, S1P1 ag-PAM -5, 5HT1E ag 0, 5HT1a ag 54*, S1P3 ag 0 and HTR1E antagonist -8.
